This sample holds only a part of the variants without activity.
B1: tRNA (parent)
chain: GUUCCGUUGGCGUAAUGGUAACGCGUCUCCCUCCUAAGGAGAAGACUGCGGGUUCGAGUCCCGUACGGAACG

Variants of: B1
Experiment: yeast fitness relative to wild type (ratio to wild type); higher = fitter; tRNA-Arg(CCU), competitive growth, 37 C, YPD
Outline: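 A pool of Saccharomyces cerevisiae strains, each with a tRNA-Arg(CCU) gene variant at the native genomic locus, was competed in YPD at 37°C for 24 hours across six parallel replicates. The variants had been chemically synthesised at a 3% per-site mutation rate over 69 sites, and gene amplicons before and after competition were read by 100-nucleotide paired-end sequencing. Darwinian fitness relative to wild type rested on changes in genotype frequencies. Genotypes required ≥ 100 starting reads, and estimates < 0.5 were set to 0.5.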

Variant	yeast fitness
G9A C11U C27U A36G	≤ 0.5
G9A C11U C49A G67U	≤ 0.5
G9A U13A C24A A45C	≤ 0.5
G9A G10A C55A A65U G67C	0.506
G9A C22G U28A C31G C55A G68C	≤ 0.5
G9A C11U C61A	0.56
G9A G23A G25C U28C A57U A70U	≤ 0.5
G9A G17A C22G A40G G41C	≤ 0.5
G9A C22G A45G	0.588
G9C A15G C24A C49U	≤ 0.5
G9A G52A	0.687
G9C A21G C34G	≤ 0.5
G9A C24G A40C	≤ 0.5
G9A C22A C60A	0.705
G9A C11A A14C U16A C31A C62U	≤ 0.5
G9A C31U C60U A65G	≤ 0.5
G9A G51C	0.539
G9A A57G	0.933
G9C A14C A69U	≤ 0.5
G9A C34U G67A	≤ 0.5
G9C A14G G44A U53C A70U	≤ 0.5
G9A A69G	0.953
G9A A69U	1.04
G9A C24G C34G A45C A65G	≤ 0.5

Variant	yeast fitness
G9A C11A G44C	≤ 0.5
G9A C27G A40G G52A	≤ 0.5
G9A A21U A36G A40C A69U	≤ 0.5
G9A U28C A36G	0.683
G9C A15G G58C	0.564
G9A C55G A69C	0.611
G9A C29A A37G	0.513
G9A A42C C66U	0.543
G9A G38C G41C A45G	≤ 0.5
G9A U53G	0.661
G9A C34U C46A C62U	0.546
G9A C11A A20U G23A G51A	≤ 0.5
G9A G12U A14U U53A U54C	≤ 0.5
G9A C29U U59G A65C	≤ 0.5
G9A A36G G50C U64C	0.645
G9A G12C C31A C33G A43C A69U A70C	≤ 0.5
G9A A65U	0.93
G9A A65G C66U	0.815
G9A G39A A45G G50A G63U A69U	≤ 0.5
G9A U16C A21G A42G	≤ 0.5
G9A A15U C31G U53A C55U A57C C60G G67C	≤ 0.5
G9A A45U A70U	1.01
G9A C11U C66U	0.779
G9A C30A A65C	0.664

Variant	yeast fitness
G9A A21G C62U G63C A70C	0.52
G9A C11G U19C C55A	≤ 0.5
G9A G10A C31G G52A A65C	≤ 0.5
G9A U19C C22A	0.606
G9A C27G C34A C46G C55A	0.508
G9A C46A	0.91
G9C A15G C27A C31G G50A	0.642
G9A A36U G39A G67A	≤ 0.5
G9A C24G A37C A70U	≤ 0.5
G9A C27G U35A	≤ 0.5
G9C A21G A57C	≤ 0.5
G9A C27U G41C	0.618
G9C A15C C34G C66A A69C	≤ 0.5
G9C A14G U16G G23A C33A G44A	≤ 0.5
G9A C27A A42C C49G G51C A65C	≤ 0.5
G9A A36U C46U	≤ 0.5
G9A C11A A20U C61U	0.559
G9A A20C	0.871
G9A U16A A42C U53C C62A	≤ 0.5
G9A C34G U47C	≤ 0.5
G9A C11U C29U A65U	≤ 0.5
G9C A14U G48C U64G	≤ 0.5
G9A C27G C34U	≤ 0.5
G9A A40G	0.918

Variant	yeast fitness
G9A A40C	0.881
G9A C46A C55U	0.543
G9A C30G C31G A43G A65G	≤ 0.5
G9A G12C A65G G67C A69G	≤ 0.5
G9C A40G A42G A57U C62G C66U	0.565
G9A C24G C34G C55A A65G	≤ 0.5
G9A U26G C30A	0.636
G9A G50A G67A	0.652
G9C A14C A15U G23A C34A G52C G63C	0.585
G9A G39C A42C C49A	≤ 0.5
G9A G56A	1
G9A C24G C34G	0.633
G9A C30U C33A A36U A43U U54C G56A	0.626
G9A C11G U19C A20G G56A C60G	≤ 0.5
G9A G12C G17A C22G C30U C34G C49U U59G	≤ 0.5
G9A G25A A43G A65U	≤ 0.5
G9A A15U U59A A65C	0.654
G9A C24U A40U G68C	≤ 0.5
G9A G51C G52C	≤ 0.5
G9C A14C A15U G23A C34A G52C	≤ 0.5
G9A G44A C46U A69C	0.787
G9A G39A A45G G50A	≤ 0.5
G9C A14C U19G A42U	≤ 0.5
G9A U54C	0.841

Variant	yeast fitness
G9C A40U A70U	≤ 0.5
G9C A36U A40U G44A G63A	≤ 0.5
G9A A20G C30U	0.71
G9C A15G U16C C29A U47C	0.69
G9A U19G U59C C62G A65U	≤ 0.5
G9A C29U U59A	0.561
G9A C11A A40U G48C C55U C61G	≤ 0.5
G9C A21G U64A	≤ 0.5
G9A C24G G39C G56C	≤ 0.5
G9A C61U	0.949
G9C A15G C49A	0.601
G9C A15U U16C A36U	≤ 0.5
G9A G25C	0.931
G9A G44C C66U	0.552
G9A C22U C30G C61U	≤ 0.5
G9A U16A C30G A57C	≤ 0.5
G9A C30U G44A	0.615
G9A A45G G50C A69C	≤ 0.5
G9C A20G U35C A36G	≤ 0.5
G9A C29G G63A	0.525
G9C A14U G51A U64G	0.608
G9A C27G C31U C46G G51C G52A	≤ 0.5
G9A C55G G56C	≤ 0.5
G9A C11G U13G G23C C34U C55U	≤ 0.5

Variant	yeast fitness
G9A G10A C24A G44A	≤ 0.5
G9A C29U U32A A43U	0.604
G9C A21G G44C U47C A70U	≤ 0.5
G9A A15U C33G G39A C62A	≤ 0.5
G9A C29U A65U	≤ 0.5
G9A G12C A14C	0.535
G9C A21G A42G	≤ 0.5
G9A C24U U32G	≤ 0.5
G9A G10A U28A G39A G48A C61G C66G	≤ 0.5
G9C A20C U47C C66A	0.543
G9A G17C A43U	≤ 0.5
G9C A15G C30U C46A U54A A57G	≤ 0.5
G9A G44U	0.766
G9A G56A A70C	1.03
G9A G50C	0.947
G9A G51A C60U G67A	0.588
G9A C11G C22U A40G A42G	≤ 0.5
G9C A20C	0.626
G9C A15C U16C C34G C66A A69C	≤ 0.5
G9A C31A U47A	≤ 0.5
G9A C27G C31U C46G G51C A70U	≤ 0.5
G9A A43C	1.07
G9A A43U	1.08
G9A C11U C31U	0.704

Variant	yeast fitness
G9A C29A G56C	≤ 0.5
G9A A21G	1.05
G9A A21U	0.693
G9A C33U U47C	≤ 0.5
G9A C34A G58A	0.667
G9A C34G G38C	≤ 0.5
G9C A14U A21C C61A	0.81
G9A C11A C30G C46U	≤ 0.5
G9A C22A C33G U35A C55U	≤ 0.5
G9A C31A G41C C55U	≤ 0.5
G9A C27A	0.955
G9A C30U A57G	≤ 0.5
G9A C22G A36U	0.666
G9A A40G U64C	0.722
G9A G18A A21C C29U G58C C66G	≤ 0.5
G9C A20U C27G A42C C49U A65C	≤ 0.5
G9A U26A	0.837
G9A A42U U59A G67C	≤ 0.5
G9A C31A U47C G67A	≤ 0.5
G9A U13C U19C C34U	0.549
G9A C11A U35C G50C	≤ 0.5
G9A C31G	0.819
G9A U16C A20C C61U	≤ 0.5

From the RNAGym collection of RNA variant scans (doi:10.1126/science.aae0568)
